Test results from ChEMBL document CHEMBL1141640, “Cyclic guanidines as dual 5-HT5A/5-HT7 receptor ligands: optimising brain penetration” (Bioorg Med Chem Lett, 2008).

How the values were obtained:
[1] = target: T1, 5-hydroxytryptamine receptor 1D (Homo sapiens, UniProt P28221); assay: Binding affinity to human 5HT1D receptor
[2] = target: 5-hydroxytryptamine receptor 7 (Homo sapiens, UniProt P34969); assay: Binding affinity to human 5HT7 receptor
[3] = target: 5-hydroxytryptamine receptor 5A (Rattus norvegicus, UniProt P35364); assay: Binding affinity to rat 5HT5A receptor
Sequence of 5-hydroxytryptamine receptor 5A (Rattus norvegicus, UniProt P35364) (P35364 whole entry): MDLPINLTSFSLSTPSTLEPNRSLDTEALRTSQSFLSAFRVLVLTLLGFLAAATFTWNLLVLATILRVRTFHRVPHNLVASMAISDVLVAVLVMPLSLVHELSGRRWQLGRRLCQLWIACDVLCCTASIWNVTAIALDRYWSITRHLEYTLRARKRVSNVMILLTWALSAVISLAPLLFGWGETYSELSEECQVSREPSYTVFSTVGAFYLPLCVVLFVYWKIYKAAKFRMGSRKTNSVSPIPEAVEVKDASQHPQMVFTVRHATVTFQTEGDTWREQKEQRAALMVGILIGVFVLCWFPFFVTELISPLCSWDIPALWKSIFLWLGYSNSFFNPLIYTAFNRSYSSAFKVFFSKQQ

[4] = target: 5-hydroxytryptamine receptor 2A (Homo sapiens, UniProt P28223); assay: Binding affinity to human 5HT2A receptor
Sequence of 5-hydroxytryptamine receptor 2A (P28223 whole entry): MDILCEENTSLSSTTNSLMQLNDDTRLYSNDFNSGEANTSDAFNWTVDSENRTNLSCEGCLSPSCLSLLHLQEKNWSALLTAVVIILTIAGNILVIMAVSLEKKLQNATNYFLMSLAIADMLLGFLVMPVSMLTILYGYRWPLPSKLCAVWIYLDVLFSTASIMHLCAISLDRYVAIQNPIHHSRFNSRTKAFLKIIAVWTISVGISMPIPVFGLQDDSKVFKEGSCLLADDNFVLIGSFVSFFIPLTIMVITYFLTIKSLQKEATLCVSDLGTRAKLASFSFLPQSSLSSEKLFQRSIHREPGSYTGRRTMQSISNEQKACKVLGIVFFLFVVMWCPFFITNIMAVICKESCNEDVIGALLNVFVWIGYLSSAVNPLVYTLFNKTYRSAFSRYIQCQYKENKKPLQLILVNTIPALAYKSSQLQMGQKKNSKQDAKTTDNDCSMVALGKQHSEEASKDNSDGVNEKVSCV

[5] = target: T2, 5-hydroxytryptamine receptor 1A (Homo sapiens, UniProt P08908); assay: Binding affinity to human 5HT1A receptor
T2 sequence (P08908 whole entry): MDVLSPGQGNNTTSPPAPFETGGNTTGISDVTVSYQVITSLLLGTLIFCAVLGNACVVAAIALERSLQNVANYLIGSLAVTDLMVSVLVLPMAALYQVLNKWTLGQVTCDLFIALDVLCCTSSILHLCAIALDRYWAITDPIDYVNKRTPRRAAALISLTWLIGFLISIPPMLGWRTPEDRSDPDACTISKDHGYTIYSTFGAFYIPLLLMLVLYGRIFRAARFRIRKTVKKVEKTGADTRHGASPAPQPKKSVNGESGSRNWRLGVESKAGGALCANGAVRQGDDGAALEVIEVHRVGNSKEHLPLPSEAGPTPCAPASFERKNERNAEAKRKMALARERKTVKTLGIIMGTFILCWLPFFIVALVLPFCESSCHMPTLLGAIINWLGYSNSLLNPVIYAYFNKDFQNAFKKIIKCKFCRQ

[6] = target: 5-hydroxytryptamine receptor 6 (Homo sapiens, UniProt P50406); assay: Binding affinity to human 5HT6 receptor
Sequence of 5-hydroxytryptamine receptor 6 (P50406 whole entry): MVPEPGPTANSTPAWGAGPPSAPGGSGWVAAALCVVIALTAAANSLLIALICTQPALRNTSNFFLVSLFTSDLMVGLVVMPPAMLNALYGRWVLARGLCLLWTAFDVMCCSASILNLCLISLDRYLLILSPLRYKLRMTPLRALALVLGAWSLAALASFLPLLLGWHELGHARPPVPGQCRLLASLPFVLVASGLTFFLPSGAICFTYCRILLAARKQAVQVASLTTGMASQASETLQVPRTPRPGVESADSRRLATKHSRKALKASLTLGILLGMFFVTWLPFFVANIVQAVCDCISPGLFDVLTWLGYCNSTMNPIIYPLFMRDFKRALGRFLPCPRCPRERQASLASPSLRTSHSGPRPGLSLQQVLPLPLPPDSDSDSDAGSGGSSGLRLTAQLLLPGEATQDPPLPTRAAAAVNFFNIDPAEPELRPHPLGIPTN

[7] = target: T3, 5-hydroxytryptamine receptor 3A (Homo sapiens, UniProt P46098); assay: Binding affinity to human 5HT3 receptor
T3 sequence (P46098 whole entry): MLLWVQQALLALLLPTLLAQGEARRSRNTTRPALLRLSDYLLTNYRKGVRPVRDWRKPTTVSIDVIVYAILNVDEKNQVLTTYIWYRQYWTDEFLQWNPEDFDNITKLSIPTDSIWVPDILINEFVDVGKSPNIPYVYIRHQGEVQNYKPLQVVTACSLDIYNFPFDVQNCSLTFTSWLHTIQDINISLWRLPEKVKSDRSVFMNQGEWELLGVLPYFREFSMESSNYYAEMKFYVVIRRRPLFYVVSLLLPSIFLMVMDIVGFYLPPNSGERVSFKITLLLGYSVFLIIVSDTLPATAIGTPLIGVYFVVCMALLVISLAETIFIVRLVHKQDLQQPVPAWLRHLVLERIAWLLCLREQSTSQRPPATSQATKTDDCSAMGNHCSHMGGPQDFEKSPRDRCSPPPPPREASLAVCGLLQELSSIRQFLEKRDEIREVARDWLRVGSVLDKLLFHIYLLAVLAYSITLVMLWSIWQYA

[8] = target: 5-hydroxytryptamine receptor 5A (Homo sapiens, UniProt P47898); assay: Binding affinity to human 5HT5A receptor; conditions: read-out: Ki
Sequence of 5-hydroxytryptamine receptor 5A (Homo sapiens, UniProt P47898) (P47898 whole entry): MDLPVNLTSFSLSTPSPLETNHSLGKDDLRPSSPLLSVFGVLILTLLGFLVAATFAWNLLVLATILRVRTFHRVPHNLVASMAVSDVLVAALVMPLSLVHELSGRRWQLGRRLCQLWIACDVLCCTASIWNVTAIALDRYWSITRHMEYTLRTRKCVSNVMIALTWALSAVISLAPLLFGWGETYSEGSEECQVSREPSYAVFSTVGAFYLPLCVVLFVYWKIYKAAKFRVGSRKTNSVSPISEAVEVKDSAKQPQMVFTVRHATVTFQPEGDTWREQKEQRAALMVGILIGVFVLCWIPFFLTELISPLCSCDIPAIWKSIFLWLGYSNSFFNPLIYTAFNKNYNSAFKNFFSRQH

[9] = target: T4, 5-hydroxytryptamine receptor 2C (Homo sapiens, UniProt P28335); assay: Binding affinity to human 5HT2C receptor
T4 sequence (P28335 whole entry): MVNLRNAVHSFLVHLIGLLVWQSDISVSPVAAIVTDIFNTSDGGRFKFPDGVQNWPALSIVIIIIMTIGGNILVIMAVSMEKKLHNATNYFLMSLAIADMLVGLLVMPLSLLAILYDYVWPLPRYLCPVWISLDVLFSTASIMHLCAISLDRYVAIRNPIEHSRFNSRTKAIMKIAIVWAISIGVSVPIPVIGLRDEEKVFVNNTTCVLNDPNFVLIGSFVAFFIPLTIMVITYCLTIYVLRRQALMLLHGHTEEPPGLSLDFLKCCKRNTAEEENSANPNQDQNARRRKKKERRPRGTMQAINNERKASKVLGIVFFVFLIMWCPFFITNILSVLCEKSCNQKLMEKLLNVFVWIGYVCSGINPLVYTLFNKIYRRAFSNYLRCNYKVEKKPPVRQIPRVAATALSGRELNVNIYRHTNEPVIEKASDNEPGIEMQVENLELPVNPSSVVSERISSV

[10] = Distribution coefficient, log D of the compound; assay type: physicochemical; conditions: octanol/water
How it was run: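 Lipophilicity reported as log D at pH 7.4 (log D7.4), measured alongside the guanidine pKa.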

[11] = Selectivity for human 5HT5A receptor over 5HT3 receptor
[12] = target: T4, 5-hydroxytryptamine receptor 2C; assay: Binding affinity to 5HT2C receptor
[13] = Selectivity for human 5HT5A receptor over 5HT6 receptor
[14] = target: T2, 5-hydroxytryptamine receptor 1A; assay: Binding affinity to 5HT1A receptor
[15] = target: T1, 5-hydroxytryptamine receptor 1D; assay: Binding affinity to 5HT1D receptor
[16] = Dissociation constant, pKa of the compound; assay type: physicochemical
[17] = Selectivity for human 5HT5A receptor over 5HT2A receptor
Histamine H1 receptor = Histamine H1 receptor (Homo sapiens, UniProt P35367); assay: Binding affinity to histamine H1 receptor
Sequence of Histamine H1 receptor (P35367 whole entry): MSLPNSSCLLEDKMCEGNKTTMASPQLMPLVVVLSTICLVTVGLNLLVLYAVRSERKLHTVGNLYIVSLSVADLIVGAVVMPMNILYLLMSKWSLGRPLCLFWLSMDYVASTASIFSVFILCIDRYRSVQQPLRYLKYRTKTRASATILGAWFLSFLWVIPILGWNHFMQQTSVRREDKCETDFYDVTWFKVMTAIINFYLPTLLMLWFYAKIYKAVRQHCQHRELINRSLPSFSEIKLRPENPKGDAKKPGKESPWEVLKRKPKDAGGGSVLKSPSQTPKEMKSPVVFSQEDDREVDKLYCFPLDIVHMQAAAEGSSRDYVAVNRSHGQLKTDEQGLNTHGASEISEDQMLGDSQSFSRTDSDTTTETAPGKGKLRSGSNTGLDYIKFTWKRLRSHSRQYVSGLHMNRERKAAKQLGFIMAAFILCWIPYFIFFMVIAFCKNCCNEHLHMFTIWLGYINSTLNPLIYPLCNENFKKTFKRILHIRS

Sequence of 5-hydroxytryptamine receptor 7 (P34969 whole entry): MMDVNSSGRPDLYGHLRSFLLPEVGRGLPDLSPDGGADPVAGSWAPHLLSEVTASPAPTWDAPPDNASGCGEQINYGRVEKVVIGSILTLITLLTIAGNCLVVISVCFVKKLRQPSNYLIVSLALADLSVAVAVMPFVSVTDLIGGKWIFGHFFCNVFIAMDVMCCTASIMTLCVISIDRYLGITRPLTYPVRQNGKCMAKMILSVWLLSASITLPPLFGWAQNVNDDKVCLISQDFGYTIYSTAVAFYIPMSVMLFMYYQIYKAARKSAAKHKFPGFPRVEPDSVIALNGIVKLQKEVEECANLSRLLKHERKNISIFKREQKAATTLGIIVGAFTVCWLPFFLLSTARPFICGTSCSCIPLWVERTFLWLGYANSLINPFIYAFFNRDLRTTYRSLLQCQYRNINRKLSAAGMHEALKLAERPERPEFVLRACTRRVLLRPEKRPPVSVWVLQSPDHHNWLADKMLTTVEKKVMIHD
T1 sequence (P28221 whole entry): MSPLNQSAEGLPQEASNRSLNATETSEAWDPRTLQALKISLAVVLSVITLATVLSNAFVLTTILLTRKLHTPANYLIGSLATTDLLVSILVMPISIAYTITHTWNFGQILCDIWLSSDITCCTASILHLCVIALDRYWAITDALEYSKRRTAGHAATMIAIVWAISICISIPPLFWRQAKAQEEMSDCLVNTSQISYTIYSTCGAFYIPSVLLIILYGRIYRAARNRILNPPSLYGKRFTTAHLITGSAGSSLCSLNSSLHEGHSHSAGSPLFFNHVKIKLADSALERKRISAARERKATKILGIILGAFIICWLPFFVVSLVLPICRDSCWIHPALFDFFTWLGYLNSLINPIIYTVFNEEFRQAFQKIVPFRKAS

| Ki [2] | Ki [8] | logD [10] | Ki [12] | Ki [14] | Ki [15] | pKa [16] | Structure (SMILES) | other results |
| --- | --- | --- | --- | --- | --- | --- | --- | --- |
| 6 nM | 1.6 nM | – | – | – | – | – | C[C@@H]1NC(N)=Nc2cccc(Cl)c21 | Ki [1]: 1100 nM; Ki [3]: 1.3 nM; Ki [4]: 257 nM; Ki [5]: 95.2 nM; Ki [6]: 1030 nM; Ki [7]: 1060 nM; Ki [9]: 55 nM |
| – | 415 nM | – | – | – | – | – | C[C@H]1NC(N)=Nc2cccc(Cl)c21 | – |
| 7.7 nM | 1.8 nM | 2.7 | 121 nM | 75 nM | 233 nM | 8.5 | C[C@@H]1NC(NCC(F)F)=Nc2ccc(Cl)c(Cl)c21 | Selectivity ratio [11]: > 30; Selectivity ratio [13]: > 30; Ki (Histamine H1 receptor): 2.6 nM; Selectivity ratio [17]: > 30 |
| – | 196 nM | -0.9 | – | – | – | 10.8 | CCNC1=Nc2ccccc2C(C)N1 (stereo unspecified) | – |
| – | 488 nM | 0.5 | – | – | – | 9.2 | CC1NC(NCC(F)(F)F)=Nc2ccccc21 (stereo unspecified) | – |

More lines, now with the values behind:

| Structure (SMILES) | Ki [2] | Ki [8] | logD [10] | Ki [12] | Ki [14] | Ki [15] | pKa [16] | other results |
| --- | --- | --- | --- | --- | --- | --- | --- | --- |
| CCCOCCNC1=Nc2ccccc2C(C)N1 (stereo unspecified) | – | 241 nM | 0.1 | – | – | – | – | – |
| COc1c(Cl)ccc2c1C(C)NC(NCC(F)F)=N2 (stereo unspecified) | 17.6 nM | 22.2 nM | 1.5 | 233 nM | 348 nM | 1810 nM | 8.9 | Selectivity ratio [11]: > 30; Selectivity ratio [13]: > 30; Selectivity ratio [17]: > 30 |
| CC1NC(NCC(F)F)=Nc2c(Cl)ccc(Cl)c21 (stereo unspecified) | 366 nM | 33.4 nM | 3 | 675 nM | 87 nM | > 10000 nM | 7.8 | Selectivity ratio [11]: > 30; Selectivity ratio [13]: > 30; Selectivity ratio [17]: > 30 |
| CCCNC1=Nc2ccccc2C(C)N1 (stereo unspecified) | – | 153 nM | -0.8 | – | – | – | 10.7 | – |
| CC(C)Oc1cccc2c1N=C(NCC(F)F)NC2C (stereo unspecified) | 4.2 nM | 22.2 nM | 0.1 | 2150 nM | 240 nM | 82 nM | 10.2 | Selectivity ratio [11]: > 30; Selectivity ratio [13]: > 30; Selectivity ratio [17]: > 30 |
| CCOCCCNC1=Nc2ccccc2C(C)N1 (stereo unspecified) | – | 176 nM | -0.3 | – | – | – | – | – |
| CNC1=Nc2ccccc2C(C)N1 (stereo unspecified) | – | 103 nM | -0.6 | – | – | – | 10.6 | – |
| CC1NC(NC[C@H]2CCCO2)=Nc2ccccc21 (stereo partly specified) | – | 163 nM | -0.6 | – | – | – | – | – |
| C[C@H]1NC(NCC(F)F)=Nc2ccc(Cl)c(Cl)c21 | 1700 nM | 504 nM | 2.7 | 238 nM | 612 nM | > 10000 nM | 8.5 | – |
